For test [1], the system named is Monkey. The experiment in a line: Maximum fall in mean arterial blood pressure expressed in mmHg following a 30 mg/kg dose in monkeys. It is filed as functional, Cercopithecidae. In a few lines:
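Conscious monkeys were dosed orally by gavage at 30 mg/kg in water/dimethylacetamide/Tween 80 (62.5:7.5:30), 2 mL/kg. Two models were used: high-renin normotensive (sodium restriction plus furosemide) or renal hypertensive (renal artery clipping). Mean arterial pressure was followed for 3 h, and the maximum fall in mmHg was recorded. N is given per compound.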

For test [2], the target named is T1, Cathepsin D (Bos taurus, UniProt P80209).
T1 sequence (P80209 whole entry): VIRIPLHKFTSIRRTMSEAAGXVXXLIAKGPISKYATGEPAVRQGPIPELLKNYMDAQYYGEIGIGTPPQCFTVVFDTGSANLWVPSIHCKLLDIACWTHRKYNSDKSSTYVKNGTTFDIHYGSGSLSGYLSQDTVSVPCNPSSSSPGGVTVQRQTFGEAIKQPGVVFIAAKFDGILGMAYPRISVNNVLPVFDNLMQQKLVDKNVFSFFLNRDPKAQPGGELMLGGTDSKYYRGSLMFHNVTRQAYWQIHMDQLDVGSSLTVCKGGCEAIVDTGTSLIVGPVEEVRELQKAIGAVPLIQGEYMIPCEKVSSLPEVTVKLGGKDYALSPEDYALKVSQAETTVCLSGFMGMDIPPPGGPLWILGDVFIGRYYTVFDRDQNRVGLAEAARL
Description: Inhibitory concentration on Bovine Cathepsin D. In a few lines: (§1)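 Bovine cathepsin D hydrolysing twice-crystallised bovine hemoglobin at pH 3.2 and 37 °C, run in duplicate. Net absorbance at 280 nm was read in acid-precipitated supernatants and compared with uninhibited controls. IC50 came from nonlinear regression over six inhibitor concentrations.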

The target of test [3] is Renin (Macaca fascicularis). The experiment in a line: Inhibition of monkey plasma renin.
For test [4], the target named is T1, Cathepsin D. The experiment in a line: Inhibition of Bovine Cathepsin D. In a few lines:
as §1

Test [5] has as its target Chymotrypsinogen A (Bos taurus) (UniProt P00766). Description: % degradation to Chymotrypsinogen proteolysis at 30 mins. In a few lines:
(§2)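 Bovine chymotrypsin in buffered solution at pH 6.9, following a previously established method. Test compound was incubated with the enzyme, and the percent of compound degraded was read at 15 or 30 min.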

The target is the same in test [6]. The experiment in a line: % degradation to Chymotrypsinogen proteolysis at 15 mins. Put shortly:
as §2

The target of test [7] is T2, Renin (Homo sapiens, UniProt P00797).
T2 sequence (P00797 whole entry): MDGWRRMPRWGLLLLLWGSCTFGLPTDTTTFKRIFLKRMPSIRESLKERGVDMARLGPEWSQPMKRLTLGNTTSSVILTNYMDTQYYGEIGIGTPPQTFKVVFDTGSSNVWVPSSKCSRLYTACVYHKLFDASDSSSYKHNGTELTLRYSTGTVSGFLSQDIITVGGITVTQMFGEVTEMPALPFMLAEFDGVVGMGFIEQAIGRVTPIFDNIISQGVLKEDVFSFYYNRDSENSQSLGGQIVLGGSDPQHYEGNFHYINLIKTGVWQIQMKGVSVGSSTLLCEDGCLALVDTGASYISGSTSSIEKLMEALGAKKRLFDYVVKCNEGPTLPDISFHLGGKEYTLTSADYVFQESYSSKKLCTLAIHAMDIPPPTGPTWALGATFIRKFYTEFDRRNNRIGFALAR
The experiment in a line: Inhibitory concentration against human renin.

Test [8] deals with Monkey. The experiment in a line: Maximum fall in mean arterial blood pressure expressed in mmHg following a 3 mg/kg intravenous dose in monkeys.

As for `CSC[C@H](NC(=O)[C@H](Cc1ccccc1)NC(=O)N1CCOCC1)C(=O)N[C@@H](CC1CCCCC1)[C@@H](O)C(=O)OC(C)C`, the Blood pressure in test [1] amounted to 9 mmHg. The molecule further came in with a half-maximal inhibitory concentration (IC50) in test [2] of 0.024 µM.

With `C=CCOC(=O)C(NC(=O)[C@H](Cc1ccccc1)NS(=O)(=O)N1CCOCC1)C(=O)N[C@@H](CC1CCCCC1)[C@@H](O)[C@H](O)CC(C)C` (stereo partly drawn), the IC50 in test [3] was 0.00095 µM; in test [4] it was over 0.1 µM. In test [5], this molecule gave a Degradation of 65%.

`CC(C)C[C@@H](O)[C@H](O)[C@H](CC1CCCCC1)NC(=O)C(NC(=O)[C@H](Cc1ccccc1)NS(=O)(=O)N1CCOCC1)C(=O)O` (stereo partly drawn): the IC50 in test [3] turned out to be 0.027 µM; in test [4], 0.31 µM.

The molecule `COC(=O)C(NC(=O)[C@H](Cc1ccccc1)NS(=O)(=O)N1CCOCC1)C(=O)N[C@@H](CC1CCCCC1)[C@@H](O)[C@H](O)CC(C)C` (stereo in doubt; 4B) displayed an IC50 in test [4] of 0.077 µM. In addition, the Blood pressure in test [1] (30 mg/kg) is recorded as 14 mmHg.

In the case of `COC(=O)C(NC(=O)[C@H](Cc1ccccc1)NS(=O)(=O)N1CCOCC1)C(=O)N[C@@H](CC1CCCCC1)[C@@H](O)[C@H](O)CC(C)C` (stereo in doubt; 4) [listing 1 of 2 here], the figures for the Degradation in test [6] and in test [5] were 89% and 100%, respectively.

With `CCCCCCOC(=O)C(NC(=O)[C@H](Cc1ccccc1)NS(=O)(=O)N1CCOCC1)C(=O)N[C@@H](CC1CCCCC1)[C@@H](O)[C@H](O)CC(C)C` (stereo partly drawn), the IC50 worked out at 0.015 µM in test [3] and 0.1 µM in test [4]. The molecule further returned a Degradation in test [5] of 15%.

Consider `COC(=O)C(NC(=O)[C@H](Cc1ccccc1)NS(=O)(=O)N1CCOCC1)C(=O)N[C@@H](CC(C)C)[C@@H](O)CC(=O)NCCN1CCOCC1` (stereo partly drawn), for which the IC50 in test [2] was over 1 µM; in test [7], 0.13 µM.

Regarding `COC(=O)C(NC(=O)[C@H](Cc1ccccc1)NS(=O)(=O)N1CCOCC1)C(=O)N[C@@H](CC1CCCCC1)[C@@H](O)[C@H](O)CC(C)C` (stereo in doubt; 4A), in test [4], 0.046 µM corresponded to half-maximal inhibition (IC50). The molecule further displayed a Blood pressure in test [1] (30 mg/kg) of 18 mmHg.

`COC(=O)C(NC(=O)[C@H](Cc1ccccc1)NS(=O)(=O)N1CCOCC1)C(=O)N[C@@H](CC1CCCCC1)[C@@H](O)[C@H](O)CC(C)C` (stereo in doubt; 4) [listing 2 of 2 here] had a concentration for half-maximal inhibition (IC50) in test [4] of 0.036 µM. This molecule also showed a Blood pressure in test [1] (30 mg/kg) of 22 mmHg.

For `COC(=O)CCC(NC(=O)[C@H](Cc1ccccc1)NS(=O)(=O)N1CCOCC1)C(=O)N[C@@H](CC1CCCCC1)[C@@H](O)[C@H](O)CC(C)C` (stereo partly drawn), the values for the concentration for half-maximal inhibition (IC50) in test [3] and in test [4] were 0.0014 µM and 0.03 µM, respectively. The molecule also gave a Blood pressure in test [1] of 12 mmHg.

`CC(C)C[C@@H](O)[C@H](O)[C@H](CC1CCCCC1)NC(=O)C(NC(=O)[C@H](Cc1ccccc1)NS(=O)(=O)N1CCOCC1)C(=O)OC(C)C` (stereo partly drawn): the half-inhibitory concentration (IC50) is 0.00068 µM in test [3] and 0.043 µM in test [4]. This molecule displayed a Blood pressure in test [1] of 16 mmHg. Moreover, the Degradation in test [5] was determined as 70%.

`COC(=O)C(NC(=O)[C@H](Cc1ccccc1)NS(=O)(=O)N1CCOCC1)C(=O)N[C@@H](CC1CCCCC1)C(=O)C(F)(F)C(=O)NCCN1CCOCC1` (stereo partly drawn) came in with a Blood pressure in test [1] of 16 mmHg. This molecule also gave a half-maximal inhibitory concentration (IC50) in test [2] of 0.515 µM.

Take `COC(=O)CC(NC(=O)[C@H](Cc1ccccc1)NS(=O)(=O)N1CCOCC1)C(=O)N[C@@H](CC1CCCCC1)[C@@H](O)[C@H](O)CC(C)C` (stereo partly drawn): the 50% inhibitory concentration (IC50) in test [3] turned out to be 0.00018 µM; in test [4], 0.027 µM. In addition, in test [1], the Blood pressure came to 3 mmHg.

As to `COc1ccc(C[C@H](NC(=O)CC(C)(C)N)C(=O)N[C@@H](Cc2c[nH]cn2)C(=O)N[C@@H](CC2CCCCC2)[C@@H](O)[C@@H](O)CC(C)C)cc1`, the half-maximal inhibitory concentration (IC50) in test [4] was over 1 µM. For the same molecule, in test [1], the Blood pressure was determined as 8 mmHg.

For the molecule `COC(=O)C(NC(=O)[C@H](Cc1ccccc1)NS(=O)(=O)N1CCOCC1)C(=O)N[C@@H](CC1CCCCC1)[C@@H](O)CC(=O)NCCN1CCOCC1` (stereo partly drawn), in test [2], the IC50 is over 1 µM. In test [8], this molecule had a Blood pressure of 16 mmHg.

Molecule `CCCCNC(=O)[C@@H](C[C@H](O)[C@H](CC1CCCCC1)NC(=O)[C@H](Cc1c[nH]cn1)NC(=O)[C@H](Cc1ccccc1)CS(=O)(=O)C(C)(C)C)C(C)C` registered a Blood pressure in test [1] of 16 mmHg. In addition, half-maximal inhibition in test [2] (IC50) was put at 1.3 µM.

The values above are taken from ChEMBL document CHEMBL1125270, “Renin inhibitors containing esters at the P2-position. Oral activity in a derivative of methyl aminomalonate” (J Med Chem, 1991).
